Results of several laboratories.
pIC50: −log10 of the molar value.
Target: Prostaglandin G/H synthase 2 (PTGS2, Homo sapiens, UniProt P35354)
Effect on: enzyme activity
Mode: inhibitor
Residues used in one study (P35354 18-604): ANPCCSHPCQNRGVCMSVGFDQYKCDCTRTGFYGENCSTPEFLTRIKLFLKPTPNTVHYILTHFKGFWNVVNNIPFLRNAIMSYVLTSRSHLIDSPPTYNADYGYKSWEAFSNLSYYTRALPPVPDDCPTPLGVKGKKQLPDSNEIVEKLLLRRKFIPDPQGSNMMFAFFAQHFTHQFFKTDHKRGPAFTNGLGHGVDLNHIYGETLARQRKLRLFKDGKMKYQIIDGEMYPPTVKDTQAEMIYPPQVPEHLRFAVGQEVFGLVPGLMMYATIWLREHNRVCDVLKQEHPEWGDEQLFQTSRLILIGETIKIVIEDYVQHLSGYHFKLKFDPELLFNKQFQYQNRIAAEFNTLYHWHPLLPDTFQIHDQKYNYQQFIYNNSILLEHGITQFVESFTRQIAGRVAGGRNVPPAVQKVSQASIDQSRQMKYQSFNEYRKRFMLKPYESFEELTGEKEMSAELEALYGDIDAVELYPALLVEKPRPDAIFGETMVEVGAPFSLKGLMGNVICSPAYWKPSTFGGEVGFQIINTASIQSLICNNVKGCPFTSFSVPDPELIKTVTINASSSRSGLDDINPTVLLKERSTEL

For `Cc1ccc(S(=O)(=O)NNc2ccc([N+](=O)[O-])cc2[N+](=O)[O-])cc1`, the pIC50 was 5.32.
With `O=C(COC(=O)c1ccccc1Nc1cccc(C(F)(F)F)c1)Nc1ccc(F)cc1` the pIC50 was 4.24.
`CC(=NNC(=O)c1cc(-c2ccccc2)n(-c2ccc(S(N)(=O)=O)cc2)n1)c1ccc(C)cc1` gave a pIC50 of 5.87.
With `Cc1ccc(S(=O)(=O)[N](Nc2ccc([N+](=O)[O-])cc2[N+](=O)[O-])[Sn]([Cl])[Cl])cc1` the pIC50 was 5.56.
The pIC50 of `O=C(Nc1ccc(-c2ccccc2)cc1)c1cnn(-c2ccc([N+](=O)[O-])cc2)c1C(F)(F)F` is reported as 5.22.
With `NS(=O)(=O)c1ccc(-n2nc(C(=O)NN=Cc3cccnc3)cc2-c2ccccc2)cc1` the pIC50 was 5.41.
The pIC50 of `COc1cc(NC(=O)c2cnn(-c3ccc([N+](=O)[O-])cc3)c2C(F)(F)F)cc(OC)c1` is reported as 5.24.
`Cc1ccc(S(=O)(=O)NNC(=O)COC(=O)c2ccccc2Nc2cccc(C(F)(F)F)c2)cc1` has a pIC50 of 5.05.
